Bioassay records as filed in PubChem.
Apaf-1 act: activates human Apaf-1 apoptosome | O14727 | 330,000 compounds, 0.31% hits | AID 489031 | activity change, negative = activation, % at 20 µM | Apaf-1 apoptosome caspase-3 activation, DEVD-Rh110 fluorescence; hits give low values;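 active = activity change at or below -40% at 20 µM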
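Assay system – biochemical Apaf-1 apoptosome reconstitution · Medium – 20 mM HEPES buffer, pH 7.5, containing CHAPS and BSA · Incubation – 30 min preincubation, 50 min reaction, room temperature · Measured by – Caspase-3-released Rh110 fluorescence, 540 nm emission, 480 nm excitation · Read-out – Caspase-3 cleavage activity downstream of Apaf-1 activation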
Rh110 act interf: counter-screen for Apaf-1 activators: fluorescence interference; shares compounds with Apaf-1 act; Rh110 fluorescence interference, quenched caspase reaction, Ex480/Em540; fluorescence interference (activity change), % at 20 µM, hits read low; 980 tested, under 10 active;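 active = mean activity change at or below -40% when tested at 20 µM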
Apaf-1 act conf: Apaf-1 (human) activation, single-dose confirmed; shares compounds with Apaf-1 act; activity change, negative = activation, % at 20 µM; reconstituted apoptosome caspase-3 activity, DEVD-Rh110 fluorescence; hits give low values; AID 504617; 980 compounds, 5% hits;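 active = mean activity change at or below -40%, meaning activation of 40% or more, at 20 µM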
* marks the source's active call; other numbers are inactive results. Only a sample is shown.

SMILES	Apaf-1 act	others
COc1ccc(OCc2cc(C(=O)NC3CCOC(C)(C)C3)no2)c2ccccc12 (stereo not drawn)	63
Oc1ccc(Br)cc1-c1nc2cnccn2c1NC1CCCC1	-566*	Rh110 act interf=6;Apaf-1 act conf=12
Cc1cc(C)cc(NC(=S)Nc2cccc3cnccc23)c1	98
CC(C)[n+]1ccn(C2=C([O-])c3ccccc3C(=O)/C2=N\S(=O)(=O)c2ccccc2)c1	46
O=C(O)c1ccc2nc(-c3ccco3)c(-c3ccco3)nc2c1	62
COc1ccc(N2CCN(C(=O)c3ccc(COc4ccc5c(C)cc(=O)oc5c4)cc3)CC2)cc1	58
CCCCc1ccc(NC(=O)c2ccc(NS(C)(=O)=O)cc2)cc1	-102*	Rh110 act interf=3;Apaf-1 act conf=13
COc1ccccc1N1CCN(Cc2nc(-c3ccc(F)cc3)oc2C)CC1	-236*	Rh110 act interf=5;Apaf-1 act conf=13
O=C(O)C1CCCN(S(=O)(=O)c2ccc(-c3ccc(=O)[nH]n3)s2)C1 (stereo not drawn)	-350*	Rh110 act interf=-5;Apaf-1 act conf=10
CCN(c1ccccc1)c1cc2ccccc2c(=O)[nH]1	96
OC(CNCC1CCCO1)Cn1c2ccc(Cl)cc2c2cc(Cl)ccc21 (stereo not drawn)	43
COc1ccc(Nc2ccc(C(=O)O)cc2[N+](=O)[O-])cc1	-64*	Rh110 act interf=21;Apaf-1 act conf=15
CC(=O)OC1=C(O)C(=O)c2ccccc2C1=O	59
CCN(CC)C(=O)CSC(=Nc1ccccc1F)NC#N	-52*	Rh110 act interf=18;Apaf-1 act conf=11
Cc1cc(N(CCO)CCO)ccc1N=Nc1cc(F)ccc1F	40
CCOC(=O)C1CCN(S(=O)(=O)c2ccc3c4c2CC(=O)N4CC(C)S3)CC1 (stereo not drawn)	44
O=C(c1ccc2nc(-c3ccco3)c(-c3ccco3)nc2c1)N1CCN(c2ncccn2)CC1	57
CCCCc1c(C)c(C#N)c2[nH]c3ccccc3n2c1=O	45
Cc1ccc(NC2=C(NCCO)C(=O)c3ccccc3C2=O)cc1	78
Cc1cccc(C)c1NC(=O)CN(C)C(=O)c1ccccc1SCC(=O)N1CCCC1	42
CNC(=S)N(Cc1cc2ccc(OC)cc2[nH]c1=O)CC1CCCO1 (stereo not drawn)	-183*	Rh110 act interf=5;Apaf-1 act conf=15
CSc1cccc(NC(=O)c2cccc3cccnc23)c1	-73*	Rh110 act interf=2;Apaf-1 act conf=13
COC(=O)c1ccc(NC(=O)c2ccc(NC(=O)c3ccco3)cc2)cc1	44
N#C[C@@H]1[C@@H]2C(=O)N(c3ccc4c(c3)OCCO4)C(=O)[C@@H]2C2c3ccccc3C=CN21 (stereo partly drawn)	78
COc1ccc(N2CCN(Cc3nc4scc(-c5ccccc5)c4c(=O)[nH]3)CC2)cc1	44
SMILES	Apaf-1 act	others
O=C(NCc1cccs1)c1cccc(S(=O)(=O)N2CCCCC2)c1	55
CN1CCN(C2=C(Cl)C(=O)C(c3cnc(N4CCCCC4)s3)=C(Cl)C2=O)CC1	84
Cc1cc(N)c2cc(NC(=O)/C=C/c3ccccc3Cl)ccc2n1	64
CCC(C)[C@H]1CN=C(N)N1CCc1cc(C(F)(F)F)cc(C(F)(F)F)c1 (stereo partly drawn)	57
O=C(CSc1ncnc2ccccc12)Nc1cccc(S(=O)(=O)N2CCCC2)c1	-43*	Rh110 act interf=2;Apaf-1 act conf=1
Cc1nnc(N/N=C/c2cccc(OCc3ccc(Cl)c(Cl)c3)c2)n1N	77
C#CCOCCOCCOCCNc1nc(N2CCN(C(=O)CCCCCCCCCCNC(=O)[C@H](CO)n3cc(CCCSC)nn3)CC2)nc(N2CCN(C(=O)CCCCCCCCCCNC(=O)[C@H](CCCN=C(N)N)n3cc(C[C@@H](C)CC)nn3)CC2)n1	45
Cn1c(NC(=O)c2ccc(Cl)s2)cc(=O)n(C)c1=O	66
CCCCCc1ccc(OCCCC[n+]2ccc(C)cc2)c(CCCCC)c1	56
CS(=O)c1nc(-c2ccc(Br)cc2)cc(-c2ccccc2)c1C#N (stereo not drawn)	55
Cc1cccc(C)c1OCC(=O)N(Cc1ccco1)C1CCS(=O)(=O)C1 (stereo not drawn)	-378*	Rh110 act interf=5;Apaf-1 act conf=0
COc1cc(OC)c(C2CC(=O)N3CN(c4ccccc4C)CSC3=C2C#N)cc1OC (stereo not drawn)	66
C#CCOCCOCCOCCNc1nc(N2CCN(C(=O)CCCCCCCCCCNC(=O)[C@H](CCCCN)n3cc(CCO)nn3)CC2)nc(N2CCN(C(=O)CCCCCCCCCCNC(=O)[C@H](CCCCN)n3cc(CCCC(=O)O)nn3)CC2)n1	59
Cc1c(NC(=O)CSc2ccc3c(c2)OCCO3)c(=O)n(-c2ccccc2)n1C	-46*	Rh110 act interf=11;Apaf-1 act conf=9
